From ChEMBL document CHEMBL1147868, “Synthesis of novel triazole derivatives as inhibitors of cytochrome P450 14alpha-demethylase (CYP51)” (2007)
≈ marks a conversion by molar mass, not a printed value.

What was measured:
Type in all cases: functional
Candida parapsilosis = experiment: Antifungal activity against Candida parapsilosis ATCC 0306392 after 7 days by micro-broth dilution method; conditions: Lodderomyces parapsilosis, ATCC 0306392, 168 h
Outline: (§1)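 Micro-broth dilution followed NCCLS methods, using an ATCC standard quality-control strain for C. parapsilosis and a clinical isolate for C. tropicalis. Compounds were dissolved in DMSO, serially diluted in growth medium and incubated at 35 C. MIC80 was the first well with about 80% growth reduction compared with the drug-free well.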

Candida albicans = experiment: Antifungal activity against Candida albicans ATCC Y0109 after 24 hrs by micro-broth dilution method
Outline: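 An ATCC standard quality-control strain was included in each run of an NCCLS micro-broth dilution assay. Compounds were dissolved in DMSO, serially diluted in growth medium and incubated at 35 C. Reading was at 24 h, and MIC80 was the first well showing roughly 80% growth reduction versus the drug-free control.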

Candida tropicalis = experiment: Antifungal activity against Candida tropicalis after 7 days by micro-broth dilution method; conditions: 168 h; outline: as §1
Cryptococcus neoformans = experiment: Antifungal activity against Cryptococcus neoformans ATCC BLS108 after 72 hrs by micro-broth dilution method
Outline: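 This ATCC standard quality-control strain was tested in every assay by NCCLS microdilution. Test agents were dissolved in DMSO and serially diluted in growth medium. Cultures were incubated at 35 C and read at 72 h. MIC80 was the first well with approximately 80% reduced growth relative to the drug-free well.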

Aspergillus fumigatus = experiment: Antifungal activity against Aspergillus fumigatus after 7 days by micro-broth dilution method; conditions: 168 h
Outline: (§2)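 Clinical isolates supplied by a hospital were tested by NCCLS broth microdilution. Compounds were dissolved in DMSO, serially diluted in growth medium, inoculated and incubated at 35 C. Growth was read at 7 days for filamentous fungi. MIC80 was taken as the first well with about 80% less growth than the drug-free well.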

Trichophyton rubrum = experiment: Antifungal activity against Trichophyton rubrum after 7 days by microbroth dilution method; conditions: 168 h; outline: as §2
Fonsecaea compacta = experiment: Antifungal activity against Fonsecaea compacta after 7 days by micro-broth dilution method; conditions: 168 h; outline: as §2
Microsporum = experiment: Antifungal activity against Microsporum gypseum after 7 days by micro-broth dilution method; conditions: 168 h; outline: as §2

Structure (SMILES)	MIC80 (Candida parapsilosis)	MIC80 (Candida albicans)	MIC80 (Candida tropicalis)	MIC80 (Cryptococcus neoformans)	MIC80 (Aspergillus fumigatus)	MIC80 (Trichophyton rubrum)	MIC80 (Fonsecaea compacta)	MIC80 (Microsporum)
COc1ccccc1C(=O)Nc1ccc(N2CCN(CC(O)(Cn3cncn3)c3ccc(F)cc3F)CC2)c(F)c1 (centres undefined)	0.25 mg/L (≈ 0.441 µM)	0.0625 mg/L (≈ 0.11 µM)	0.0152 mg/L (≈ 0.0268 µM)	0.0625 mg/L (≈ 0.11 µM)	1 mg/L (≈ 1.76 µM)	0.0625 mg/L (≈ 0.11 µM)	0.25 mg/L (≈ 0.441 µM)	0.0625 mg/L (≈ 0.11 µM)
Cc1cccc(C(=O)Nc2ccc(N3CCN(CC(O)(Cn4cncn4)c4ccc(F)cc4F)CC3)c(F)c2)c1 (centres undefined)	0.0152 mg/L (≈ 0.0276 µM)	0.0625 mg/L (≈ 0.114 µM)	0.0152 mg/L (≈ 0.0276 µM)	0.0625 mg/L (≈ 0.114 µM)	1 mg/L (≈ 1.82 µM)	0.0625 mg/L (≈ 0.114 µM)	0.25 mg/L (≈ 0.454 µM)	0.0152 mg/L (≈ 0.0276 µM)
Cc1ccccc1C(=O)Nc1ccc(N2CCN(CC(O)(Cn3cncn3)c3ccc(F)cc3F)CC2)c(F)c1 (centres undefined)	0.0152 mg/L (≈ 0.0276 µM)	0.0625 mg/L (≈ 0.114 µM)	0.0152 mg/L (≈ 0.0276 µM)	0.0625 mg/L (≈ 0.114 µM)	1 mg/L (≈ 1.82 µM)	0.0625 mg/L (≈ 0.114 µM)	0.25 mg/L (≈ 0.454 µM)	0.0152 mg/L (≈ 0.0276 µM)
O=C(Nc1ccc(N2CCN(CC(O)(Cn3cncn3)c3ccc(F)cc3F)CC2)c(F)c1)c1ccc(F)cc1 (centres undefined)	0.0039 mg/L (≈ 0.00703 µM)	0.0152 mg/L (≈ 0.0274 µM)	0.0152 mg/L (≈ 0.0274 µM)	0.0152 mg/L (≈ 0.0274 µM)	1 mg/L (≈ 1.8 µM)	0.25 mg/L (≈ 0.451 µM)	0.0625 mg/L (≈ 0.113 µM)	0.0152 mg/L (≈ 0.0274 µM)
COc1cccc(C(=O)Nc2ccc(N3CCN(CC(O)(Cn4cncn4)c4ccc(F)cc4F)CC3)c(F)c2)c1 (centres undefined)	0.0152 mg/L (≈ 0.0268 µM)	0.0625 mg/L (≈ 0.11 µM)	0.0152 mg/L (≈ 0.0268 µM)	0.0152 mg/L (≈ 0.0268 µM)	1 mg/L (≈ 1.76 µM)	0.0152 mg/L (≈ 0.0268 µM)	0.25 mg/L (≈ 0.441 µM)	0.25 mg/L (≈ 0.441 µM)
CCc1ccc(C(=O)Nc2ccc(N3CCN(CC(O)(Cn4cncn4)c4ccc(F)cc4F)CC3)c(F)c2)cc1 (centres undefined)	4 mg/L (≈ 7.08 µM)	0.25 mg/L (≈ 0.443 µM)	0.0625 mg/L (≈ 0.111 µM)	0.0625 mg/L (≈ 0.111 µM)	1 mg/L (≈ 1.77 µM)	0.0625 mg/L (≈ 0.111 µM)	0.0625 mg/L (≈ 0.111 µM)	0.25 mg/L (≈ 0.443 µM)
O=C(Nc1ccc(N2CCN(CC(O)(Cn3cncn3)c3ccc(F)cc3F)CC2)c(F)c1)c1ccccc1F (centres undefined)	< 0.0039 mg/L	0.0152 mg/L (≈ 0.0274 µM)	0.0152 mg/L (≈ 0.0274 µM)	0.0152 mg/L (≈ 0.0274 µM)	4 mg/L (≈ 7.21 µM)	0.0152 mg/L (≈ 0.0274 µM)	0.0625 mg/L (≈ 0.113 µM)	0.0625 mg/L (≈ 0.113 µM)
O=C(Nc1ccc(N2CCN(CC(O)(Cn3cncn3)c3ccc(F)cc3F)CC2)c(F)c1)c1ccccc1 (centres undefined)	0.0152 mg/L (≈ 0.0283 µM)	0.0625 mg/L (≈ 0.116 µM)	0.0039 mg/L (≈ 0.00727 µM)	0.0625 mg/L (≈ 0.116 µM)	1 mg/L (≈ 1.86 µM)	0.0152 mg/L (≈ 0.0283 µM)	0.25 mg/L (≈ 0.466 µM)	0.0152 mg/L (≈ 0.0283 µM)
COc1cc(C(=O)Nc2ccc(N3CCN(CC(O)(Cn4cncn4)c4ccc(F)cc4F)CC3)c(F)c2)cc(OC)c1OC (centres undefined)	0.0625 mg/L (≈ 0.0997 µM)	0.25 mg/L (≈ 0.399 µM)	0.0625 mg/L (≈ 0.0997 µM)	1 mg/L (≈ 1.6 µM)	4 mg/L (≈ 6.38 µM)	> 64 mg/L	4 mg/L (≈ 6.38 µM)	1 mg/L (≈ 1.6 µM)
CCCCc1ccc(C(=O)Nc2ccc(N3CCN(CC(O)(Cn4cncn4)c4ccc(F)cc4F)CC3)c(F)c2)cc1 (centres undefined)	1 mg/L (≈ 1.69 µM)	1 mg/L (≈ 1.69 µM)	1 mg/L (≈ 1.69 µM)	1 mg/L (≈ 1.69 µM)	16 mg/L (≈ 27 µM)	1 mg/L (≈ 1.69 µM)	0.0625 mg/L (≈ 0.105 µM)	0.0625 mg/L (≈ 0.105 µM)
COc1ccc(C(=O)Nc2ccc(N3CCN(CC(O)(Cn4cncn4)c4ccc(F)cc4F)CC3)c(F)c2)cc1 (centres undefined)	0.0152 mg/L (≈ 0.0268 µM)	0.0152 mg/L (≈ 0.0268 µM)	0.0152 mg/L (≈ 0.0268 µM)	0.0625 mg/L (≈ 0.11 µM)	0.25 mg/L (≈ 0.441 µM)	0.25 mg/L (≈ 0.441 µM)	0.25 mg/L (≈ 0.441 µM)	0.25 mg/L (≈ 0.441 µM)
C[C@@H]1[C@H](O)[C@@H](C)/C=C/C=C/C=C/C=C/C=C/C=C/C=C/[C@H](O[C@@H]2O[C@H](C)[C@@H](O)[C@H](N)[C@@H]2O)C[C@@H]2O[C@](O)(C[C@@H](O)C[C@@H](O)[C@H](O)CC[C@@H](O)C[C@@H](O)CC(=O)O[C@H]1C)C[C@H](O)[C@H]2C(=O)O [AMPHOTERICIN B]	0.0152 mg/L (≈ 0.0164 µM)	1 mg/L (≈ 1.08 µM)	0.0625 mg/L (≈ 0.0676 µM)	1 mg/L (≈ 1.08 µM)	4 mg/L (≈ 4.33 µM)	1 mg/L (≈ 1.08 µM)	16 mg/L (≈ 17.3 µM)	0.0039 mg/L (≈ 0.00422 µM)
O=C(Nc1ccc(N2CCN(CC(O)(Cn3cncn3)c3ccc(F)cc3F)CC2)c(F)c1)c1ccccc1Cl (centres undefined)	0.0152 mg/L (≈ 0.0266 µM)	0.0152 mg/L (≈ 0.0266 µM)	0.0152 mg/L (≈ 0.0266 µM)	0.25 mg/L (≈ 0.438 µM)	1 mg/L (≈ 1.75 µM)	0.0152 mg/L (≈ 0.0266 µM)	0.0625 mg/L (≈ 0.109 µM)	0.0152 mg/L (≈ 0.0266 µM)
CC(C)(C)c1ccc(C(=O)Nc2ccc(N3CCN(CC(O)(Cn4cncn4)c4ccc(F)cc4F)CC3)c(F)c2)cc1 (centres undefined)	0.0625 mg/L (≈ 0.105 µM)	1 mg/L (≈ 1.69 µM)	0.25 mg/L (≈ 0.422 µM)	0.25 mg/L (≈ 0.422 µM)	4 mg/L (≈ 6.75 µM)	4 mg/L (≈ 6.75 µM)	0.25 mg/L (≈ 0.422 µM)	0.25 mg/L (≈ 0.422 µM)
CCCc1ccc(C(=O)Nc2ccc(N3CCN(CC(O)(Cn4cncn4)c4ccc(F)cc4F)CC3)c(F)c2)cc1 (centres undefined)	0.0625 mg/L (≈ 0.108 µM)	1 mg/L (≈ 1.73 µM)	1 mg/L (≈ 1.73 µM)	1 mg/L (≈ 1.73 µM)	4 mg/L (≈ 6.91 µM)	0.25 mg/L (≈ 0.432 µM)	0.25 mg/L (≈ 0.432 µM)	0.25 mg/L (≈ 0.432 µM)
Cc1ccc(C(=O)Nc2ccc(N3CCN(CC(O)(Cn4cncn4)c4ccc(F)cc4F)CC3)c(F)c2)c(C)c1 (centres undefined)	0.25 mg/L (≈ 0.443 µM)	0.25 mg/L (≈ 0.443 µM)	0.0625 mg/L (≈ 0.111 µM)	0.0625 mg/L (≈ 0.111 µM)	1 mg/L (≈ 1.77 µM)	0.0625 mg/L (≈ 0.111 µM)	0.25 mg/L (≈ 0.443 µM)	0.0152 mg/L (≈ 0.0269 µM)
O=C(Nc1ccc(N2CCN(CC(O)(Cn3cncn3)c3ccc(F)cc3F)CC2)c(F)c1)c1ccc(OC(F)(F)F)cc1 (centres undefined)	0.0625 mg/L (≈ 0.101 µM)	0.0152 mg/L (≈ 0.0245 µM)	0.0625 mg/L (≈ 0.101 µM)	0.25 mg/L (≈ 0.403 µM)	1 mg/L (≈ 1.61 µM)	0.0625 mg/L (≈ 0.101 µM)	0.0625 mg/L (≈ 0.101 µM)	0.0625 mg/L (≈ 0.101 µM)
O=C(Nc1ccc(N2CCN(CC(O)(Cn3cncn3)c3ccc(F)cc3F)CC2)c(F)c1)c1ccc([N+](=O)[O-])cc1 (centres undefined)	1 mg/L (≈ 1.72 µM)	0.25 mg/L (≈ 0.43 µM)	4 mg/L (≈ 6.88 µM)	0.25 mg/L (≈ 0.43 µM)	4 mg/L (≈ 6.88 µM)	0.25 mg/L (≈ 0.43 µM)	0.0625 mg/L (≈ 0.107 µM)	0.0625 mg/L (≈ 0.107 µM)
CCCCCc1ccc(C(=O)Nc2ccc(N3CCN(CC(O)(Cn4cncn4)c4ccc(F)cc4F)CC3)c(F)c2)cc1 (centres undefined)	0.25 mg/L (≈ 0.412 µM)	0.25 mg/L (≈ 0.412 µM)	4 mg/L (≈ 6.59 µM)	0.25 mg/L (≈ 0.412 µM)	4 mg/L (≈ 6.59 µM)	1 mg/L (≈ 1.65 µM)	1 mg/L (≈ 1.65 µM)	1 mg/L (≈ 1.65 µM)
CCC(C)n1ncn(-c2ccc(N3CCN(c4ccc(OCC5COC(Cn6cncn6)(c6ccc(Cl)cc6Cl)O5)cc4)CC3)cc2)c1=O (centres undefined) [ITRACONAZOLE]	0.25 mg/L (≈ 0.354 µM)	1 mg/L (≈ 1.42 µM)	0.25 mg/L (≈ 0.354 µM)	1 mg/L (≈ 1.42 µM)	1 mg/L (≈ 1.42 µM)	0.0152 mg/L (≈ 0.0215 µM)	0.25 mg/L (≈ 0.354 µM)	0.0152 mg/L (≈ 0.0215 µM)
CC(C)c1ccc(C(=O)Nc2ccc(N3CCN(CC(O)(Cn4cncn4)c4ccc(F)cc4F)CC3)c(F)c2)cc1 (centres undefined)	0.25 mg/L (≈ 0.432 µM)	1 mg/L (≈ 1.73 µM)	0.25 mg/L (≈ 0.432 µM)	0.0625 mg/L (≈ 0.108 µM)	4 mg/L (≈ 6.91 µM)	0.25 mg/L (≈ 0.432 µM)	0.25 mg/L (≈ 0.432 µM)	0.25 mg/L (≈ 0.432 µM)
OC(Cn1cncn1)(Cn1cncn1)c1ccc(F)cc1F [FLUCONAZOLE]	1 mg/L (≈ 3.27 µM)	4 mg/L (≈ 13.1 µM)	1 mg/L (≈ 3.27 µM)	1 mg/L (≈ 3.27 µM)	64 mg/L (≈ 209 µM)	0.25 mg/L (≈ 0.816 µM)	16 mg/L (≈ 52.2 µM)	0.25 mg/L (≈ 0.816 µM)
O=C(Nc1ccc(N2CCN(CC(O)(Cn3cncn3)c3ccc(F)cc3F)CC2)c(F)c1)c1ccc(Cl)cc1Cl (centres undefined)	0.0152 mg/L (≈ 0.0251 µM)	0.25 mg/L (≈ 0.413 µM)	0.0625 mg/L (≈ 0.103 µM)	0.0625 mg/L (≈ 0.103 µM)	0.25 mg/L (≈ 0.413 µM)	0.0625 mg/L (≈ 0.103 µM)	0.25 mg/L (≈ 0.413 µM)	0.0039 mg/L (≈ 0.00644 µM)
